# Sampled rows, rich in hits. Any-hit rate of the full collection: about 2.1%.
# Ins promoter up – insulin promoter activators in MIN6 cells, imaging, high-content screening, mouse beta cells | MIN6 insulin promoter-GFP reporter; stronger effect = higher value | z-score at 5 µM | hit rate 0.3% among 190,000;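 active means z-score above 3 at 5 µM with at least 500 cells counted in the well; inconclusive means wells under 500 cells, flagged as cytotoxic or low count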
# Dynein cargo inh – inhibitors of GR-EGFP nuclear translocation, primary screen, dynein cargo transport inhibitor project, imaging, high-content, 3617.4 mouse cells | test concentration mostly 20 µM; stimulated with dexamethasone, 1 µM; stronger effect = lower value | z-score, hits read low | hit rate 0.47% among 220,000 | AID 1381, 2008;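 active means plate z-score of nuclear minus cytoplasmic receptor signal below a set negative limit, without overly bright fluorescence or cell loss, cut at about -3.5 in these data, passing the limit was not always enough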;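 further: z-score of nuclear minus cytoplasmic ring GR-EGFP intensity difference per well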
#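 Buffer or medium: tet-free, stripped-serum medium; reagent: dexamethasone at 1.0 µM final, 30 min; incubation: 48 h induction, 1 h compound, 30 min dex at 37 °C; measured by: formaldehyde fixation, Hoechst nuclear stain, 10x automated fluorescence imaging; read-out: nuclear-to-cytoplasmic GR-EGFP distribution per well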
# Autophagy mod – autophagy modulators in MEF cells, primary screen, imaging, high-content, MEF GFP-LC3 | MEF GFP-LC3 puncta imaging; test concentration mostly 10 µM | calls only at 10 µM (by protocol) | hit rate 0.98% among 190,000;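 active means percentage of spot-positive cells more than 3 SD above its plate mean, without a fluorescence outlier flag or 80% toxicity; inconclusive means no clear call, values can overlap the other calls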;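 further: spot-positive cell cutoff set from DMSO-treated cells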
# Insulin prom inh – inhibitors of insulin promoter-driven GFP, primary screen, imaging, TRM-6 cells (human fetal islet line), eGFP reporter, cell count | reporter expression induced with tamoxifen | inhibition, % at 2 µM | hit rate 0.9% among 130,000;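 active means inhibition above the mean plus 3 SD, with well images judged a real hit on visual review, cut at about 60% in these data, passing the limit was not always enough; inconclusive means inhibition over the cutoff but images rejected on review; inactive means inhibition not above the cutoff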
# PERK inhibitor – block of dimerizer-induced PERK translation repression, primary screen, PERK inhibitor project, CHO PERK-DD cells, SEAP luminescence, HTS | Eukaryotic translation initiation factor 2-alpha kinase 3 (Homo sapiens), Q9NZJ5 | inhibition, % at 5.6 µM | CHO PERK-DD fusion, SEAP luminescence translation reporter | hit rate 0.17% among 220,000;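 active means inhibition above the mean inhibition of all tested compounds plus 3 SD, set separately per screening campaign, cut at about 2.9% in these data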;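 further: PERK kinase domain activated by AP20187 dimerizer at 100 nM; 0% = DMSO with dimerizer and 100% = rapamycin at 8.4 µM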
# Dynein inh conf – dynein cargo transport inhibitors, GR-EGFP translocation, confirmation, imaging, high-content imaging, GR-EGFP cells. 3617.4 GR-EGFP nuclear translocation imaging, dexamethasone-induced. calls only at 20 µM. shares compounds with Dynein cargo inh. AID 463116, 2010. hit rate 69% among 1,000;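 active means inhibition of receptor movement into the nucleus at or above a set limit in both runs, with normal cell brightness and cell count; inconclusive means limit reached in only one run, brightness and count normal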;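 further: dexamethasone at 1 µM final in well for 30 min; nuclear minus cytoplasmic GR-EGFP mean intensity difference in channel 2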
# Active calls of the source: *; i = inactive; u = inconclusive; x = no result given; + = active, no number.
SMILES,Ins promoter up,Dynein cargo inh,Autophagy mod,Insulin prom inh,PERK inhibitor,Dynein inh conf
COc1cccc(C(=O)C(C#N)=C(SC)SC)c1,-0.5,-4.5*,x,x,1,+
CCCOc1ccc(C(=O)CCN2CCN(C(=O)OCC)CC2)cc1,x,-4.1*,i,21,1,i
C#CC(=O)N(c1cccc(OC)c1)C(C(=O)NC1CCCC1)c1cccs1 (stereo not given),-0.47,-5.3*,i,x,0,+
Cc1nc([N+](=O)[O-])c(Br)n1CC(=O)c1ccc(F)cc1,x,-6.1*,i,45,0,+
CC(CCCC(C)(C)O)NCc1cn[nH]c1-c1ccc2c(c1)OCO2 (stereo not given),-0.43,-0.37,i,x,0,x
COC(=O)c1cc(NC(=O)c2ccccc2)c(=O)oc1/C=C/Nc1ccc(Oc2ccccc2)cc1,x,-7.6,i,i,1,i
COc1ccc(C(=O)O/N=C(\C)c2nccs2)cc1,-0.5,0.42,i,x,0,x
COc1ccc(/C=C/C(=O)c2cc(Br)ccc2OC(=O)c2ccco2)cc1OC,-0.64,-3.7*,i,-21,-2,+
N#Cc1nc(COc2ccc(-c3ccccc3)cc2)oc1NCCCN1CCOCC1,0.4,0.11,i,50,-1,x
CCCCCCCOc1ccc(OC(=O)c2cccnc2)cc1,x,-0.98,i,7,-1,x
CN(C)c1ccc(/C=C2\N=C(c3ccc(Cl)c([N+](=O)[O-])c3)NC2=O)cc1,x,-4.5,i,x,1,+
ClC1=C(Cl)C(Cl)=C(Cl)C1=C/C=C/c1ccccc1,-1.6,-4.1*,x,x,1,i
COc1ccc(CNC(=O)Cn2nnc3ccccc3c2=O)cc1,-0.22,-5.3*,x,x,1,i
Nc1ncnc(Sc2ncccn2)c1[N+](=O)[O-],-0.27,-5.1*,i,x,0,u
O=C(Nc1ccccc1C(=O)O)/C(=C/c1ccc([N+](=O)[O-])cc1)NC(=O)c1ccc(Br)o1,0.5,0.2,i,17,2,x
COc1cc(/C=C2/C(=O)c3cccc([N+](=O)[O-])c3C2=O)c(Br)cc1O,0.37,-3.5*,i,-4,0,i
COc1ccc2nc(NCc3ccccc3)[nH]c2c1,-0.28,-0.29,i,0,0,x
Cc1ccc(N2C(=O)C3ON(c4ccccc4)C(c4ccncc4)C3C2=O)c(C)c1 (stereo not given),1.6,-0.96,i,53,0,x
N#CCCS(=O)(=O)c1nnnn1-c1ccccc1,-0.38,-5*,i,29,-1,u
CC(C)(CN1CCN(C(c2ccccc2)c2ccccc2)CC1)NS(=O)(=O)c1ccccc1,-0.55,-0.53,x,x,-2,x
COc1ccc(/C=C/C(=O)CC(O)(c2ccccc2)C(F)(F)F)cc1 (stereo not given),-0.69,-3.8*,i,85*,0,+
Cc1ccc(NC(=O)C(=S)NCc2ccco2)cc1,-0.49,0.063,i,13,0,x
CN(C)c1ccc(/C=C2/SC(=O)N(CCN=C3NS(=O)(=O)c4ccccc43)C2=O)cc1,1.2,-0.95,i,x,1,x
CC(C(Sc1ccccc1N)c1ccccc1)[N+](=O)[O-] (stereo not given),-2.6,-5.5*,x,x,0,+
O=c1oc2c3c4c(cc2c(C(F)(F)F)c1CCN1CCOCC1)CCCN4CCC3,x,-5.7*,u,-26,-1,+
SMILES,Ins promoter up,Dynein cargo inh,Autophagy mod,Insulin prom inh,PERK inhibitor,Dynein inh conf
Cc1cc(C)c(C)c(S(=O)(=O)ON2C(=O)c3ccccc3C2=O)c1C,-0.32,-4.3*,i,x,1,+
CC1(C)CC(=O)/C(=C\c2cccc([N+](=O)[O-])c2)C(C)(C)N1,x,-3.6*,i,-44,0,+
O=C(NNC1CC(=O)N(c2ccc3c(c2)OCCO3)C1=O)c1ccc(Cl)cc1 (stereo not given),x,-0.16,i,30,0,x
COc1cccc(-c2cc(C(F)(F)F)c3c(N)c(C#N)sc3n2)c1,x,-0.77,i,-62,1,x
O=C(NC1CCCC1)C(c1ccc(Cl)cc1)N(Cc1ccc(F)cc1)C(=O)CCl (stereo not given),x,-5.3*,i,-26,-1,+
COc1ccc(C(=O)/C=C/C(=O)N(CC(=O)NC2CCCCC2)Cc2ccccc2)c(O)c1,u,-4.6*,i,x,-1,+
COc1ccc(/C=N/NC(=O)c2ccncc2)cc1Cn1nc([N+](=O)[O-])c(Br)c1C,-0.68,-0.31,i,-394,0,x
CCOc1ccc(NC(=O)C(C)Oc2ccccc2C(=O)Nc2ccc(C)c(Cl)c2)cc1 (stereo not given),-2.2,-0.2,i,8,0,x
CCCCCCc1cc2cc(-c3nnc(-c4ccccc4O)o3)c(=O)oc2cc1O,7.5*,-5.6,+,-270,1,+
COc1ccc(Nc2nc3ccccc3s2)cc1,-0.13,-0.29,i,x,1,x
O=C1CCCC(O)=C1C(C#Cc1ccccc1)C1=C(O)CCCC1=O,-0.04,-5.5*,i,-29,1,+
S=C1NC2=C(CCC/C2=C\c2ccccc2)C(c2ccccc2)N1 (stereo not given),-0.27,0.26,i,10,0,x
C=C(CC)C(=O)c1ccc(OCC(=O)O)c(Cl)c1Cl,x,-3.7*,i,50,1,+
Cc1ccc2[nH]c(=O)c(CNS(=O)(=O)c3ccccc3)c(-c3ccccc3)c2c1,1.8,-0.13,i,-53,0,x
COc1ccc(C2(CNS(=O)(=O)c3ccccc3)CCOCC2)cc1,-0.69,-0.23,i,x,-1,x
COc1ccccc1NC1=C(NC(C)=O)C(=O)c2ccccc2C1=O,0.14,-5.1*,i,x,0,u
O=C(C1=C(O)C(=O)N(c2ncccn2)C1c1ccc(Cl)cc1)c1ccco1 (stereo not given),x,1,i,42,2,x
Cc1ccc(N2C(=O)CC(Sc3ncn[nH]3)C2=O)cc1C (stereo not given),0.12,-6*,i,60,0,i
CCC(=O)Nc1ccc(/C=C(\C(C)=O)C(=O)c2ccccc2)cc1,-1.1,-4.1*,x,x,0,+
C=CCSc1nnc(C)c(/C=C/Nc2ccc(Cl)cc2)n1,x,-7.7,+,x,2,+
CSc1sc(C(=O)N2CCCCC2)c(-c2cccs2)c1C#N,0.31,0.35,x,x,0,x
CCCCCCN(C(=O)CCl)c1ccccc1,-0.28,-4.7*,x,x,2,+
Cc1sc(NC(=O)c2sc3nc4c(C)cccc4cc3c2N)c(C#N)c1C,x,-4.9,+,-22,0,+
COc1cc(/C=C/C(=O)c2ccc(F)cc2)cc(OC)c1OC,0.26,-4.7*,i,47,1,+

# Screening data deposited in PubChem by several laboratories.
